The source made the active and inactive calls. The calls are words filed in the database; no cut-off is given here.
Experiments:
[1] = Induction of Zinc-dependent p53 R175H mutant refolding by assessing wild type conformation
Procedure, shortened: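 Cells grown on coverslips and treated, fixed in 4% paraformaldehyde 10 min, permeabilized in 0.5% Triton X-100 5 min. Stained overnight with conformation-specific antibodies PAB1620 (1:50, wild-type fold) and PAB240 (1:400, misfolded/unfolded), then goat anti-mouse IgG secondary for 40 min.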

[2] = Binding affinity to Zn(II)+ incubated for 60 mins using RhodZin-3 by fuorescence assay
NCI-H1299 [3] = test: Induction of ROS production in human H1299 cells at 0.75 uM incubated for 24 hrs by CellRox green based fluorescence flow cytometry relative to ZMC1; format: functional
[4] = Ratio of EC50 for test compound to EC50 for ZMC1 for growth inhibition of human TOV-112D cells harbouring p53 R175H mutant incubated for 3 days by MTS assay; format: functional, TOV112D; conditions: time 3 day
[5] = Binding affinity to Zn(II)+ incubated for 60 mins using FluoZin-3 by fuorescence assay
[6] = target: Sodium-dependent noradrenaline transporter (Homo sapiens, UniProt P23975); test: Displacement of [3H]nisoxetine from recombinant human norepinephrine transporter at 10 uM incubated for 120 mins by radiometric scintillation analysis relative to control; format: ADME; conditions: probe [3H]nisoxetine
Chain of Sodium-dependent noradrenaline transporter (P23975 whole entry): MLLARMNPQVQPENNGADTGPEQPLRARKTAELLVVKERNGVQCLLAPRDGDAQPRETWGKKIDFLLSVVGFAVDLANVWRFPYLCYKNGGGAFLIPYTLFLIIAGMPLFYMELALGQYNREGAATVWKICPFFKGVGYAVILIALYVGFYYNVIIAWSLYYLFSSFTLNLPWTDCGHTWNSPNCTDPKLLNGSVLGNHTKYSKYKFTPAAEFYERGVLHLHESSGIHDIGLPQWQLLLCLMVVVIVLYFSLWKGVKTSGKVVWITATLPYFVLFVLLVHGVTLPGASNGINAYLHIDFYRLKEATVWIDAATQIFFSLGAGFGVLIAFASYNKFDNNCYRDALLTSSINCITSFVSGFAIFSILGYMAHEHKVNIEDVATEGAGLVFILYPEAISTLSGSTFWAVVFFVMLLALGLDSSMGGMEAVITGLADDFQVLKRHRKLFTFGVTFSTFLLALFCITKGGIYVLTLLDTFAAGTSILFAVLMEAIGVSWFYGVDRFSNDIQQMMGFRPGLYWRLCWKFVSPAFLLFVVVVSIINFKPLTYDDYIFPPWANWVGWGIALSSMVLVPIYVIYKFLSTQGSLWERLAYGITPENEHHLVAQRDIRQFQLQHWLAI

[7] = target: 5-hydroxytryptamine receptor 2A (Homo sapiens, UniProt P28223); test: Displacement of [125I]+/-DOI from human recombinant 5-HT2A receptor at 10 uM after 60 mins by scintillation counting analysis relative to control; conditions: recombinant human 5-HT2A receptor, probe [125I]+/-DOI
Chain of 5-hydroxytryptamine receptor 2A (P28223 whole entry): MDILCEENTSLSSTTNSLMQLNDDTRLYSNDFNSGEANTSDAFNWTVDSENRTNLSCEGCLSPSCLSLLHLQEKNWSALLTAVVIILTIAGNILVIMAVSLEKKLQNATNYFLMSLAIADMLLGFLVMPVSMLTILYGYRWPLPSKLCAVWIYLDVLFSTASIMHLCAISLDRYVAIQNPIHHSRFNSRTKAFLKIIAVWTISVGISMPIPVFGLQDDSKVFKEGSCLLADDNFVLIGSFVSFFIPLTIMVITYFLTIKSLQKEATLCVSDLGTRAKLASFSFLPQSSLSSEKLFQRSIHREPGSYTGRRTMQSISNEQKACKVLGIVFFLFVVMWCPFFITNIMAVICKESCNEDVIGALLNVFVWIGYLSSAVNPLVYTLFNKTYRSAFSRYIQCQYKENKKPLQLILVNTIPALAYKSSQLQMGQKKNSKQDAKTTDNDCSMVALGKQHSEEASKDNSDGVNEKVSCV

TOV112D [8] = test: Anticancer activity against human TOV112D cells harbouring p53 R175H mutant xenografted NCr nu/nu mouse assessed as tumor growth inhibition at 5.73 mg/kg, ip relative to control; format: functional; conditions: read-out: TGI
Procedure, shortened: (§1)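 Tumors (five per group) were grown to 50 mm³, then the compound was given ip daily. Dimensions were measured every other day, with volume = L × W² × π/6. Significance was tested by Student's t test.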

hERG (KCNH2) = hERG (KCNH2) (Homo sapiens, UniProt Q12809); test: Displacement of [3H]-dofetilide from human recombinant ERG at 10 uM relative to control; conditions: probe [3H]-dofetilide
Chain of hERG (KCNH2) (Q12809 whole entry): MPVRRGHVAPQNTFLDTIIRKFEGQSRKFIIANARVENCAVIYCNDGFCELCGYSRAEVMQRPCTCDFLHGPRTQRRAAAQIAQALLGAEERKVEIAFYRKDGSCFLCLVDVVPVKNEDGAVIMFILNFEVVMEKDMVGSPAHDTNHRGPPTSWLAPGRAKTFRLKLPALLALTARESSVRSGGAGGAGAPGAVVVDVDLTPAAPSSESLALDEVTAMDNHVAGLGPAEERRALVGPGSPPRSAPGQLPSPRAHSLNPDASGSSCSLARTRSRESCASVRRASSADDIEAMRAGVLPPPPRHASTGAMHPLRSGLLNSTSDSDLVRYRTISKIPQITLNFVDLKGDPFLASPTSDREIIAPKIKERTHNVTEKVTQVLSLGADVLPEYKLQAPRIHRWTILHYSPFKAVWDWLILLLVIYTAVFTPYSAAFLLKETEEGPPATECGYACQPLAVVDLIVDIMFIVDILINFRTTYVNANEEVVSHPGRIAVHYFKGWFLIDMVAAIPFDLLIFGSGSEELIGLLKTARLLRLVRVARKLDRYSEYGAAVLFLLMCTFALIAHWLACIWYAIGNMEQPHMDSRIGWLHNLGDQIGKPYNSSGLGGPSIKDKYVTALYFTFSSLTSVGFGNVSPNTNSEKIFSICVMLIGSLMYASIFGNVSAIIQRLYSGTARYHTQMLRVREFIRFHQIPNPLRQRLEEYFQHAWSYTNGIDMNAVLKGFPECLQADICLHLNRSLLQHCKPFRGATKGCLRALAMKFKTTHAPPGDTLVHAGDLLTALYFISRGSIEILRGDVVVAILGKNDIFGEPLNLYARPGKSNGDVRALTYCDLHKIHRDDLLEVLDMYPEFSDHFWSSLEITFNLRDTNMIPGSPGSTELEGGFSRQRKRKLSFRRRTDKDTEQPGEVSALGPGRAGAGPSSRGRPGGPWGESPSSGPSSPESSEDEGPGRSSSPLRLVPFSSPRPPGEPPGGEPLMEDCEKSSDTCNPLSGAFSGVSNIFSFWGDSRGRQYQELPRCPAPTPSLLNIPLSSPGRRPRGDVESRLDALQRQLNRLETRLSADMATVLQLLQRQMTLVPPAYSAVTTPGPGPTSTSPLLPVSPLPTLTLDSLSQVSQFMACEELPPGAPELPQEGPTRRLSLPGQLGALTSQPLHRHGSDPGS

Sodium channel site 2 = test: Displacement of [3H]batrachotoxinin from rat Sodium channel site 2 at 10 uM incubated for 60 mins by radiometric scintillation analysis relative to control; conditions: rat sodium channel site 2, probe [3H]batrachotoxinin
TOV112D [9] = test: Growth inhibition of human TOV112D cells harbouring p53 R175H mutant incubated for 3 days by MTS assay; format: functional, cell-based; conditions: 72 h
[10] = Apparent permeability in human Caco-2 cells at 5 uM measured up to 90 mins by LC-MS/MS analysis; format: ADME, cell-based
Mu-type opioid receptor = Mu-type opioid receptor (Homo sapiens, UniProt P35372); test: Displacement of [3H]DAMGO from human recombinant mu receptor at 10 uM after 120 mins by scintillation counting analysis relative to control; conditions: probe [3H]DAMGO
Chain of Mu-type opioid receptor (P35372 whole entry): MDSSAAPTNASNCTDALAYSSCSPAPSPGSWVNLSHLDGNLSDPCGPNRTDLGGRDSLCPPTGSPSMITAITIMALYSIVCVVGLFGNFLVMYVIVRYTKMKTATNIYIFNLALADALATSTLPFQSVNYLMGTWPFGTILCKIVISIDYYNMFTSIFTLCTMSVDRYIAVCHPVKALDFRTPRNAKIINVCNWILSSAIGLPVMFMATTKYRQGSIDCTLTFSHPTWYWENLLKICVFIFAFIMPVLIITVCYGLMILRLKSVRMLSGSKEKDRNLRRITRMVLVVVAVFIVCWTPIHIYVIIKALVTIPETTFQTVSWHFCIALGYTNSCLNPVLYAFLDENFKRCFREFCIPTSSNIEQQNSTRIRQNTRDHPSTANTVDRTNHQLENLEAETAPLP

NCI-H460 = test: Cytotoxicity against human NCI-H460 cells harbouring p53 wild type; format: functional, cell-based
Procedure, shortened: (§2)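 5000 cells/well seeded; serial compound dilutions added next day at about 50% confluence. Growth read by MTS or Calcein AM after 3 days. Three independent experiments, each in triplicate; significance by Student's t test.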

NCI-H1299 [11] = test: Cytotoxicity against p53-null human H1299 cells; format: functional, cell-based; procedure, shortened: as §2
MDA-MB-468 = test: Anticancer activity against human MDA-MB-468 cells harbouring p53 R273H mutant xenografted NCr nu/nu mouse assessed as tumor growth inhibition at 5.73 mg/kg, ip relative to control; format: functional, organism-based
Procedure, shortened: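 MDA-MB-468 xenografts (6 × 10⁶ cells/site) in NCr nu/nu nude mice, five tumors per group, grown to 50 mm³, then dosed ip daily. Tumor length and width measured every other day; volume = L × W² × π/6. Growth versus control compared by Student's t test.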

[12] = Toxicity in NCr nu/nu mouse assessed as change in body weight loss up to 30 mg/kg, ip; format: organism-based; conditions: in vivo
Procedure, shortened: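 NCr nu/nu mice, 8–12 weeks old, 5 per dose, given a single intraperitoneal injection for acute maximum tolerated dose testing. Health, behavior and body weight monitored afterward.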

TOV112D [13] = test: Anticancer activity against human TOV112D cells harbouring p53 R175H mutant xenografted NCr nu/nu mouse assessed as tumor growth inhibition at 5 mg/kg, ip relative to control; format: functional; conditions: read-out: TGI; procedure, shortened: as §1

| SMILES | Activity [1] | Ratio (NCI-H1299 [3]) | Kd [5] [nM] | inhibition at 2 h, 10 µM [6] [%] | inhibition at 1 h, 10 µM [7] [%] | inhibition at 10 µM (hERG (KCNH2)) [%] | inhibition at 1 h, 10 µM (Sodium channel site 2) [%] | EC50 (TOV112D [9]) [nM] | other results |
| --- | --- | --- | --- | --- | --- | --- | --- | --- | --- |
| C/C(=N\NC(=S)N1CCC1)c1cnccn1 | Active | 2 |  |  |  |  |  |  | Kd ([2]; read-out: Kd): 99.4 nM; Ratio EC50 [4]: 4.5 |
| C/C(=N\Nc1nc2ccccc2n1CCN1CCCC1)c1ccccn1 | Active |  | 22 | 101 | 96 | 88 | 101 |  | inhibition in vivo at 5.73 mg/kg (TOV112D [8]): 47% |
| C/C(=N\Nc1nc2ccccc2n1CCN1CCOCC1)c1ccccn1 | Active |  | 71 | -7 | 100 | 76 | 50 | 51 | inhibition in vivo at 5.73 mg/kg (TOV112D [8]): 59% |
| COC/C(=N\Nc1nc2ccccc2s1)c1ccccn1 | Active | 0.9 | 197 |  |  |  |  |  |  |
| C/C(=N\NC(=S)N1CCC1)c1cccc(C)n1 | Active |  |  |  |  |  |  | 132 | Kd ([2]; read-out: Kd): 48.3 nM |
| O=C(O)CN(CC(=O)O)CC(=O)O [NITRILOTRIACETIC ACID] |  |  |  |  |  |  |  |  | Kd ([2]; read-out: Kd): 17 nM |
| CC(C)(C)/C(=N\NC(=S)N1CCC1)c1ccccn1 | inactive | 0.7 |  |  |  |  |  |  | Kd [2]: Not Active |
| C/C(=N\NC(=O)N1CCC1)c1ccccn1 | inactive |  |  |  |  |  |  | > 10000 |  |
| C/C(=N\NC(=S)N(C)C)c1ccccn1 | Active | 1.3 |  |  |  |  |  | 1 | Kd ([2]; read-out: Kd): 25.6 nM; Papp at […], 5 µM [10]: 7.3 ×10⁻⁶ cm/s; Ratio EC50 [4]: 0.2 |
| C/C(=N\Nc1ccc2ccccc2n1)c1ccccn1 | Active |  |  |  |  |  |  | 141 |  |
| C/C(=N\NC(=S)N1CCC1)c1ccccc1 | inactive | 0.9 |  |  |  |  |  |  | Kd [2]: Not Active |
| C/C(=N\Nc1nc2ccccc2s1)c1cc(OCCN2CCN(C)CC2)ccn1 | inactive | 0.9 | 20 |  |  |  |  |  |  |
| CS/C(=N\N=C(/C)c1ccccn1)N1CCC1 | inactive |  |  |  |  |  |  |  | Kd [2]: Not Active |
| C/C(=N\Nc1nc2ccccc2o1)c1ccccn1 | Active |  |  | 21 |  | 21 | 12 | 6 | inhibition at 2 h, 10 µM (Mu-type opioid receptor): 2%; Activity (NCI-H460): inactive; Activity (NCI-H1299 [11]): inactive |
| C/C(=N\Nc1nc2ccccc2o1)c1cc(OCCN(C)C)ccn1 | Active | 1.4 | 47 | -25 | 32 | 51 | 21 | 53 | inhibition at 2 h, 10 µM (Mu-type opioid receptor): 0%; inhibition in vivo at 5.73 mg/kg (TOV112D [8]): 56%; Ratio EC50 [4]: 5.6 |
| C/C(=N\Nc1nc2ccccc2s1)c1ccccn1 | Active |  |  | 101 | 96 | 19 | 101 | 55 | TGI (MDA-MB-468): inactive; inhibition at 2 h, 10 µM (Mu-type opioid receptor): 13%; Activity [12]: Non-Toxic; Activity (NCI-H460): inactive; inhibition in vivo at 5 mg/kg (TOV112D [13]): 72%; Activity (NCI-H1299 [11]): inactive |
| C/C(=N\Nc1nc2ccccc2n1C)c1ccccn1 | Active |  |  | 61 | 46 | 86 | 7 | 4 | inhibition at 2 h, 10 µM (Mu-type opioid receptor): 48% |
| COCCOc1ccc2nc(N/N=C(\C)c3ccccn3)sc2c1 | Active | 2.4 | 81 |  |  |  |  |  | Kd ([2]; read-out: Kd): 386 nM |
| C/C(=N\Nc1nc2ccccc2s1)c1cc(N(C)C)ccn1 | Active |  |  |  |  |  |  | 48 |  |
| C/C(=N\Nc1nc2ccccc2s1)c1ncccn1 | inactive | 1.2 | 79 | 84 | 3 | -2 | 2 |  | inhibition at 2 h, 10 µM (Mu-type opioid receptor): 4% |
| C/C(=N\Nc1nccn1C)c1ccccn1 | Active | 0.9 | 408 | 4 | 11 | 7 | 23 | 445 | inhibition at 2 h, 10 µM (Mu-type opioid receptor): -2%; inhibition in vivo at 5.73 mg/kg (TOV112D [8]): 57%; Ratio EC50 [4]: 47.1 |
| C/C(=N\NC(=S)N1CCC1)c1cc(N(C)C)ccn1 | inactive |  |  |  |  |  |  | 8 |  |
| C/C(=N\NC(=S)N1CCC1)c1ncccc1C | inactive |  |  |  |  |  |  |  |  |
| C/C(=N\Nc1nc2ccccc2s1)c1cc(OCCN(C)C)ccn1 | Active | 2.5 | 55 | 82 | 76 | 95 | 36 |  | inhibition at 2 h, 10 µM (Mu-type opioid receptor): 48% |
| C/C(=N\Nc1nc2ccccc2n1CCN(C)C)c1ccccn1 | Active | 1.6 | 61 |  |  |  |  | 42 | Ratio EC50 [4]: 5.2 |
| C/C(=N\Nc1nc2ccccc2s1)c1cc(OCCO)ccn1 | inactive | 2.8 | 22 |  |  |  |  |  |  |
| C/C(=N\Nc1nc2ccccc2n1C)c1ncccn1 | inactive | 1.6 | 54 | -2 | 11 | 77 | 12 |  | inhibition at 2 h, 10 µM (Mu-type opioid receptor): 41% |
| C/C(=N\NC(=S)NC1CCN(c2ccccn2)CC1)c1ccccn1 | inactive |  |  |  |  |  |  |  | Kd [2]: Not Active |

Reference: ChEMBL document CHEMBL4808163, “Benzothiazolyl and Benzoxazolyl Hydrazones Function as Zinc Metallochaperones to Reactivate Mutant p53” (J Med Chem, 2021)
